Source: ChEMBL document CHEMBL5058577, “EUbOPEN Chemogenomics Library 2 (Multiplex)” (2022)

Test system: U2OS
Test: Multiplex assay against U2OS
Type: toxicity, cell-based
Conditions: human
In short: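 Cells stained live at seeding with Hoechst33342, BioTracker Green Microtubule Cytoskeleton Dye, MitoTracker Red and Annexin V Alexa Fluor 680 were imaged on a CQ1 microscope at 37°C and 5% CO2 after compound addition. Their classification by CellPathfinder machine-learning gating ran from Hoechst high-intensity objects versus normal cells, to healthy, pyknosed or fragmented nuclei among normal cells, to mitotic or apoptotic among pyknosed cells. Tubulin, mitochondrial-mass and membrane-permeability phenotypes are per cents of healthy-nucleus cells.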

[1] = 12 h, 1 µM, compound concentration 1 uM, replicate 1
[2] = 12 h, 1 µM, compound concentration 1 uM, replicate 2
[3] = 12 h, 10 µM, compound concentration 10 uM, replicate 1
[4] = 12 h, 10 µM, compound concentration 10 uM, replicate 2
[5] = 24 h, 1 µM, compound concentration 1 uM, replicate 1
[6] = 24 h, 1 µM, compound concentration 1 uM, replicate 2
[7] = 24 h, 10 µM, compound concentration 10 uM, replicate 1
[8] = 24 h, 10 µM, compound concentration 10 uM, replicate 2
[9] = 48 h, 1 µM, compound concentration 1 uM, replicate 1
[10] = 48 h, 1 µM, compound concentration 1 uM, replicate 2
[11] = 48 h, 10 µM, compound concentration 10 uM, replicate 1
[12] = 48 h, 10 µM, compound concentration 10 uM, replicate 2

Cc1noc(-c2ccc(-c3ccc(CC(=O)O)cc3)cc2)c1NC(=O)O[C@H](C)c1ccccc1Cl
Population Apoptotic (%) [1]: 95%
Population Fragmented Nuclei (%) [1]: 21%
Population Healthy Nuclei (%) [1]: 69%
Population Hoechst High Intensity Objects (%) [1]: 4%
Population Membrane Permeable-Phenotype (%) [1]: 7%
Population Mitochondria Different-Phenotype (%) [1]: 5%
Population Mitotic Cells (%) [1]: 5%
Population Normal (%) [1]: 95%
Population Pyknosed Nuclei (%) [1]: 9%
Population Tubulin-Different-Phenotype (%) [1]: 4%
Total Cell Count [1]: 231
Population Apoptotic (%) [2]: 85%
Population Fragmented Nuclei (%) [2]: 19%
Population Healthy Nuclei (%) [2]: 74%
Population Hoechst High Intensity Objects (%) [2]: 0%
Population Membrane Permeable-Phenotype (%) [2]: 2%
Population Mitochondria Different-Phenotype (%) [2]: 2%
Population Mitotic Cells (%) [2]: 14%
Population Normal (%) [2]: 99%
Population Pyknosed Nuclei (%) [2]: 7%
Total Cell Count [2]: 101
Population Apoptotic (%) [3]: 78%
Population Fragmented Nuclei (%) [3]: 29%
Population Healthy Nuclei (%) [3]: 61%
Population Hoechst High Intensity Objects (%) [3]: 2%
Population Membrane Permeable-Phenotype (%) [3]: 11%
Population Mitochondria Different-Phenotype (%) [3]: 4%
Population Mitotic Cells (%) [3]: 21%
Population Normal (%) [3]: 97%
Population Pyknosed Nuclei (%) [3]: 9%
Population Tubulin-Different-Phenotype (%) [3]: 6%
Total Cell Count [3]: 242
Population Apoptotic (%) [4]: 71%
Population Fragmented Nuclei (%) [4]: 11%
Population Healthy Nuclei (%) [4]: 83%
Population Membrane Permeable-Phenotype (%) [4]: 6%
Population Mitochondria Different-Phenotype (%) [4]: 2%
Population Mitotic Cells (%) [4]: 28%
Population Pyknosed Nuclei (%) [4]: 5%
Total Cell Count [4]: 138
Population Apoptotic (%) [5]: 96%
Population Fragmented Nuclei (%) [5]: 19%
Population Healthy Nuclei (%) [5]: 70%
Population Hoechst High Intensity Objects (%) [5]: 2%
Population Membrane Permeable-Phenotype (%) [5]: 5%
Population Mitochondria Different-Phenotype (%) [5]: 4%
Population Mitotic Cells (%) [5]: 3%
Population Normal (%) [5]: 97%
Population Pyknosed Nuclei (%) [5]: 9%
Population Tubulin-Different-Phenotype (%) [5]: 3%
Total Cell Count [5]: 277
Population Apoptotic (%) [6]: 77%
Population Fragmented Nuclei (%) [6]: 15%
Population Healthy Nuclei (%) [6]: 77%
Population Hoechst High Intensity Objects (%) [6]: 0%
Population Membrane Permeable-Phenotype (%) [6]: 4%
Population Mitochondria Different-Phenotype (%) [6]: 3%
Population Mitotic Cells (%) [6]: 22%
Population Normal (%) [6]: 99%
Population Pyknosed Nuclei (%) [6]: 7%
Population Tubulin-Different-Phenotype (%) [6]: 6%
Total Cell Count [6]: 125
Population Apoptotic (%) [7]: 92%
Population Fragmented Nuclei (%) [7]: 24%
Population Healthy Nuclei (%) [7]: 65%
Population Hoechst High Intensity Objects (%) [7]: 1%
Population Membrane Permeable-Phenotype (%) [7]: 11%
Population Mitochondria Different-Phenotype (%) [7]: 2%
Population Mitotic Cells (%) [7]: 7%
Population Normal (%) [7]: 98%
Population Pyknosed Nuclei (%) [7]: 10%
Population Tubulin-Different-Phenotype (%) [7]: 5%
Total Cell Count [7]: 260
Population Apoptotic (%) [8]: 90%
Population Fragmented Nuclei (%) [8]: 12%
Population Healthy Nuclei (%) [8]: 80%
Population Hoechst High Intensity Objects (%) [8]: 2%
Population Membrane Permeable-Phenotype (%) [8]: 7%
Population Mitotic Cells (%) [8]: 9%
Population Normal (%) [8]: 97%
Population Pyknosed Nuclei (%) [8]: 7%
Population Tubulin-Different-Phenotype (%) [8]: 4%
Total Cell Count [8]: 154
Population Apoptotic (%) [9]: 97%
Population Fragmented Nuclei (%) [9]: 15%
Population Healthy Nuclei (%) [9]: 75%
Population Hoechst High Intensity Objects (%) [9]: 1%
Population Membrane Permeable-Phenotype (%) [9]: 6%
Population Mitochondria Different-Phenotype (%) [9]: 3%
Population Mitotic Cells (%) [9]: 2%
Population Normal (%) [9]: 98%
Population Pyknosed Nuclei (%) [9]: 9%
Population Tubulin-Different-Phenotype (%) [9]: 3%
Total Cell Count [9]: 408
Population Apoptotic (%) [10]: 86%
Population Fragmented Nuclei (%) [10]: 18%
Population Healthy Nuclei (%) [10]: 72%
Population Hoechst High Intensity Objects (%) [10]: 0%
Population Mitochondria Different-Phenotype (%) [10]: 4%
Population Mitotic Cells (%) [10]: 13%
Population Normal (%) [10]: 100%
Population Pyknosed Nuclei (%) [10]: 8%
Population Tubulin-Different-Phenotype (%) [10]: 4%
Total Cell Count [10]: 170
Population Apoptotic (%) [11]: 92%
Population Fragmented Nuclei (%) [11]: 19%
Population Healthy Nuclei (%) [11]: 72%
Population Hoechst High Intensity Objects (%) [11]: 3%
Population Membrane Permeable-Phenotype (%) [11]: 7%
Population Mitochondria Different-Phenotype (%) [11]: 3%
Population Mitotic Cells (%) [11]: 7%
Population Normal (%) [11]: 96%
Population Pyknosed Nuclei (%) [11]: 8%
Population Tubulin-Different-Phenotype (%) [11]: 5%
Total Cell Count [11]: 344
Population Apoptotic (%) [12]: 85%
Population Fragmented Nuclei (%) [12]: 9%
Population Healthy Nuclei (%) [12]: 78%
Population Hoechst High Intensity Objects (%) [12]: 4%
Population Membrane Permeable-Phenotype (%) [12]: 6%
Population Mitochondria Different-Phenotype (%) [12]: 2%
Population Mitotic Cells (%) [12]: 14%
Population Normal (%) [12]: 95%
Population Pyknosed Nuclei (%) [12]: 11%
Population Tubulin-Different-Phenotype (%) [12]: 4%
Total Cell Count [12]: 241
